What was measured:
[1] = target: T1, Sodium-dependent dopamine transporter (Homo sapiens, UniProt Q01959); assay: Enhancing of [3H]WIN35,428 binding to recombinant human DAT expressed in HEK293 cell membranes at 10 uM pre-incubated for 10 mins before radioligand addition and measured 90 mins after radioligand addition by micro beta scintillation counting analysis relative to control
Adenosine receptor A3 = target: T2, Adenosine receptor A3 (Mus musculus, UniProt Q61618); assay: Displacement of [125I]N6-(4-amino-3-iodobenzyl)adenosine-5'-N-methyluronamide from mouse A3AR expressed in HEK293T cells pre-incubated for 10 mins before radioligand addition and measured 90 mins after radioligand addition by micro beta scintillation counting analysis relative to control; assay type: cell-based
T2 sequence (Q61618 whole entry): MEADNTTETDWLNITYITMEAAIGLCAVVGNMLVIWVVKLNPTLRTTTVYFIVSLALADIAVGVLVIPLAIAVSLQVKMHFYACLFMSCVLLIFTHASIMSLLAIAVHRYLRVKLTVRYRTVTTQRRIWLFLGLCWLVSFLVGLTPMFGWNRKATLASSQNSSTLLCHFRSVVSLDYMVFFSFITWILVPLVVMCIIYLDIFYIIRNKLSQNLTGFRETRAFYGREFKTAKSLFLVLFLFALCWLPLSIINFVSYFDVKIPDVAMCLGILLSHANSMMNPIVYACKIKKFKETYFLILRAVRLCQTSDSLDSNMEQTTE

[2] = target: T1, Sodium-dependent dopamine transporter; assay: Enhancing of [125I]RTI-55 binding to recombinant human DAT expressed in HEK293 cell membranes preincubated for 10 mins followed by radioligand addition measured after 90 mins by micro beta scintillation counting analysis; design: concentration or dose not given beside the values
Procedure, shortened: (§1)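 Membranes of HEK-293 cells stably expressing hDAT, hNET or hSERT. […] Compound preincubated 10 min at room temperature, then [125I]23 (40-80 pM final) or [3H]26 (1-3 nM for DAT and NET, 10-13 nM for SERT) added. Incubated 90 min at room temperature in the dark, then filtered. EC50 or Ki; mean ± SEM.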

[3] = target: T1, Sodium-dependent dopamine transporter; assay: Enhancing of [3H]mazindol binding to recombinant human DAT expressed in HEK293 cell membranes preincubated for 10 mins followed by radioligand addition measured after 90 mins by micro beta scintillation counting analysis; design: concentration or dose not given beside the values; procedure, shortened: as §1
[4] = target: Sodium-dependent noradrenaline transporter (Homo sapiens, UniProt P23975); assay: Enhancing of [125I]RTI-55 binding to recombinant human NET expressed in HEK293 cell membranes preincubated for 10 mins followed by radioligand addition measured after 90 mins by micro beta scintillation counting analysis; design: concentration or dose not given beside the values
[5] = target: T1, Sodium-dependent dopamine transporter; assay: Inhibition of recombinant human DAT expressed in HEK293 cell […] as reduction in [3H]-DA uptake incubated for 22 mins by micro beta scintillation counting analysis
[6] = target: Sodium-dependent serotonin transporter (Homo sapiens, UniProt P31645); assay: Enhancing of [3H]mazindol binding to recombinant human SERT expressed in HEK293 cell membranes preincubated for 10 mins followed by radioligand addition measured after 90 mins by micro beta scintillation counting analysis
[7] = target: T3, 5-hydroxytryptamine receptor 2C (Homo sapiens, UniProt P28335); assay: Displacement of [3H]Mesulergine from human 5-HT2C receptor
T3 sequence (P28335 whole entry): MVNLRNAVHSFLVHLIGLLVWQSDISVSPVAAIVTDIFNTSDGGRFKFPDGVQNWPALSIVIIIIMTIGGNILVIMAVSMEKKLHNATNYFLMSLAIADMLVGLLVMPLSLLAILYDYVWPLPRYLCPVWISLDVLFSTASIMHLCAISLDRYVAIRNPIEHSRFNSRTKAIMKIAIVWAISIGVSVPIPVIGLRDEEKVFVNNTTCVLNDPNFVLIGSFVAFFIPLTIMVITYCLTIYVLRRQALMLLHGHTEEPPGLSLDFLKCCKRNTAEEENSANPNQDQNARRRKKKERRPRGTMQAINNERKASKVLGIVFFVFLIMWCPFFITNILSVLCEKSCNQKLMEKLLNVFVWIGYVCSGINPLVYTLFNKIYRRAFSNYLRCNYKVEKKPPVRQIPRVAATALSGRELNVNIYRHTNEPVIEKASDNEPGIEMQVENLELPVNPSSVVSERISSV

[8] = target: Alpha-2B adrenergic receptor (Homo sapiens, UniProt P18089); assay: Displacement of [3H]Rauwolscine from human adrenergic alpha2B receptor
[9] = target: T4, Alpha-1A adrenergic receptor (Homo sapiens, UniProt P35348); assay: Displacement of [3H]Prazosin from human adrenergic alpha1A receptor
T4 sequence (P35348 whole entry): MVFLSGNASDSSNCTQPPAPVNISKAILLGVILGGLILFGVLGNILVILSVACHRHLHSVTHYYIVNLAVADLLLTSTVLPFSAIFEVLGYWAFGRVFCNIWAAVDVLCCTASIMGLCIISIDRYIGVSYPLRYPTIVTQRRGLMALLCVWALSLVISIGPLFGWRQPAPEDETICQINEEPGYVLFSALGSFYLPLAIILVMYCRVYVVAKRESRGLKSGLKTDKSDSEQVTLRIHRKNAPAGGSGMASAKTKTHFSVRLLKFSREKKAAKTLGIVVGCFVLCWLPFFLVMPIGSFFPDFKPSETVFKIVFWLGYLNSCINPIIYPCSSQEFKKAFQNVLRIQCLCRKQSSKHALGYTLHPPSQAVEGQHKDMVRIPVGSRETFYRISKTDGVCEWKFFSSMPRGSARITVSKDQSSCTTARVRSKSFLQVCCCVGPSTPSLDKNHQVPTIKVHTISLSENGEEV

[10] = target: T5, Alpha-1D adrenergic receptor (Homo sapiens, UniProt P25100); assay: Displacement of [3H]Prazosin from human adrenergic alpha1D receptor
T5 sequence (P25100 whole entry): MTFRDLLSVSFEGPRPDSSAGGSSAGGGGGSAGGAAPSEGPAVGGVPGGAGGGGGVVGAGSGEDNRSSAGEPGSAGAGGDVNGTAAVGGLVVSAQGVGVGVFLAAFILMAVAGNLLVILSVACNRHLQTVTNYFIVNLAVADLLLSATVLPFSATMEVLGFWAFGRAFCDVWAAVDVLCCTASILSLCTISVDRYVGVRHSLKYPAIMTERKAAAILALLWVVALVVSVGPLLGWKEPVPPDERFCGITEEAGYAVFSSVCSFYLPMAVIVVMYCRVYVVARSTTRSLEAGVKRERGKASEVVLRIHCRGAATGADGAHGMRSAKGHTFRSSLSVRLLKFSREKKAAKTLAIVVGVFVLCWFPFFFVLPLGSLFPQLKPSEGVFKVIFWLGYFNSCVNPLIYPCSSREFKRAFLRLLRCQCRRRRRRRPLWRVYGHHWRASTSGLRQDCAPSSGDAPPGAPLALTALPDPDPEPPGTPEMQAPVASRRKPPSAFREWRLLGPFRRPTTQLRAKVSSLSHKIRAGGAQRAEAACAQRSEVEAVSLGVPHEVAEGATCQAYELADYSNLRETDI

T1 sequence (Q01959 whole entry): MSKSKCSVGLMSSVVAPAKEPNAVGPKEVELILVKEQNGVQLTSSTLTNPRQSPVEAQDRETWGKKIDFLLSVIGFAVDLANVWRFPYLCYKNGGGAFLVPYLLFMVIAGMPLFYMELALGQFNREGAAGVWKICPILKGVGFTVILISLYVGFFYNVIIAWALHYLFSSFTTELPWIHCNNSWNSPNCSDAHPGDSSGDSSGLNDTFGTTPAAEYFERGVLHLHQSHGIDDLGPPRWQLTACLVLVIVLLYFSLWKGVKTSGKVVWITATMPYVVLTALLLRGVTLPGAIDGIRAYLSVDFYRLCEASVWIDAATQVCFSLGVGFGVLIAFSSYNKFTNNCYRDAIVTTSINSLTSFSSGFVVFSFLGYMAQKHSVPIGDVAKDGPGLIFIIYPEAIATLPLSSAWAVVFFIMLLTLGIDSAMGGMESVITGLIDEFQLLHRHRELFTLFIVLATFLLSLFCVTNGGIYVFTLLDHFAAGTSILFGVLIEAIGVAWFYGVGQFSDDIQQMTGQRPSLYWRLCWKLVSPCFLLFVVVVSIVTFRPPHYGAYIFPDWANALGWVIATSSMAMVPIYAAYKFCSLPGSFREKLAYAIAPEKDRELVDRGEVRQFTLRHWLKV
Chain of Sodium-dependent noradrenaline transporter (P23975 whole entry): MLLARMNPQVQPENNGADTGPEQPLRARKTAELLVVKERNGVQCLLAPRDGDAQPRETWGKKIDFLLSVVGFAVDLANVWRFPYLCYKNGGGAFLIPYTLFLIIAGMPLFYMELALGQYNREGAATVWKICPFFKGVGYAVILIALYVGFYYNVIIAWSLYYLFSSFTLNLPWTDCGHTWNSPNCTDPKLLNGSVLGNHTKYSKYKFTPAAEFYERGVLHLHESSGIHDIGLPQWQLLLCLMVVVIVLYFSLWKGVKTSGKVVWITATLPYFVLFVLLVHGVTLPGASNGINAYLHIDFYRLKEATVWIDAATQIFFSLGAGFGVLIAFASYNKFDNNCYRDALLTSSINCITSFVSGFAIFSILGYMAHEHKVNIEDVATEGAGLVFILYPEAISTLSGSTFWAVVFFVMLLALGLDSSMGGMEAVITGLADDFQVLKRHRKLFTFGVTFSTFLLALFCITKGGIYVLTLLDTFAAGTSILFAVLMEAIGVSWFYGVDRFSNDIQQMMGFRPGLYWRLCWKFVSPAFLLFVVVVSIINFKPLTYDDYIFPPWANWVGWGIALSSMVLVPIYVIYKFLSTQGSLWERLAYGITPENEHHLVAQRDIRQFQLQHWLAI
Chain of Alpha-2B adrenergic receptor (P18089 whole entry): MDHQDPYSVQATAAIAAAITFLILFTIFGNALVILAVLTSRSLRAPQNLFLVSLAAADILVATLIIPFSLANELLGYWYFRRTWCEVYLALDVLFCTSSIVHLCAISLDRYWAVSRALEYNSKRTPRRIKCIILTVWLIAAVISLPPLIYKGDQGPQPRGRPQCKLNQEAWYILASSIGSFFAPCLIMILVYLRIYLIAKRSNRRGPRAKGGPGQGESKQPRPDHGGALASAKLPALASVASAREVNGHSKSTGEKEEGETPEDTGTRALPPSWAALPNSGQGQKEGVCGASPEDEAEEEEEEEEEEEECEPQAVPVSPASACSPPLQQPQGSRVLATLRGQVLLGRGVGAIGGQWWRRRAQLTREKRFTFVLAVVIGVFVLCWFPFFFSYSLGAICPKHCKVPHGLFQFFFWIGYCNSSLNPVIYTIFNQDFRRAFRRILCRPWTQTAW
Chain of Sodium-dependent serotonin transporter (P31645 whole entry): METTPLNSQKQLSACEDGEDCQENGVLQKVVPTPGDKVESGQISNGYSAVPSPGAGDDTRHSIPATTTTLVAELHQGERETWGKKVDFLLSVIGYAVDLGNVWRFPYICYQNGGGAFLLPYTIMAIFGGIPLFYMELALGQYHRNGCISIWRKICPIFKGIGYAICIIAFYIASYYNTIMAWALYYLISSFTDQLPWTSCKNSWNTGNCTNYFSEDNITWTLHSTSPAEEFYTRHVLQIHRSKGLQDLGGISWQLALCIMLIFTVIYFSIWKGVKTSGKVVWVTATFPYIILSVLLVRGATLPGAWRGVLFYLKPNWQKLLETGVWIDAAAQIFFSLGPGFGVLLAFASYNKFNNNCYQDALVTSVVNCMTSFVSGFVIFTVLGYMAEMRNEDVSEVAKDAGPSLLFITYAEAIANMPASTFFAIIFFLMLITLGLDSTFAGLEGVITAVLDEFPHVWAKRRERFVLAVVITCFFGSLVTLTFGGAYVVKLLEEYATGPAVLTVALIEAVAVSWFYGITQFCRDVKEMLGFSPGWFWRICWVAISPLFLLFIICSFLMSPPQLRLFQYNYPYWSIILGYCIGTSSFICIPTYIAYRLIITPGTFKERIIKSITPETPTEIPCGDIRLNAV

SMILES: CNc1nc(C#Cc2ccc(Cl)s2)nc2c1ncn2[C@@H]1O[C@H](C(=O)OC)[C@@H](O)[C@H]1O
- Activity [1]: 220%
- Ki (Adenosine receptor A3): 0.034 µM
- Activity [2]: 312%
- EC50 ([2]; read-out: EC50): 0.127 µM
- Activity [3]: 269%
- EC50 ([3]; read-out: EC50): 0.86 µM
- Activity [4]: 227%
- EC50 ([4]; read-out: EC50): 1.52 µM
- IC50 [5]: 0.396 µM
- EC50 [6]: > 10 µM
- Ki [7]: 3.24 µM
- Ki [8]: 5 to 10 µM
- Ki [9]: > 10 µM
- Ki [10]: > 10 µM

Reference: ChEMBL document CHEMBL4007505 (J Med Chem, 2017)
